Results from ChEMBL document CHEMBL3351507, “11H-Pyrido[3',2':4,5]pyrrolo[3,2-c]cinnoline and pyrido[3',2':4,5]pyrrolo[1,2-c][1,2,3]benzotriazine: two new ring systems with antitumor activity” (2014).
The source made the active and inactive calls. No cut-off for these calls is given here.

Key:
LoVo [1] = assay: Resistance index, ratio of GI50 for human LoVo/DX cells to GI50 for human LoVo cells; type: functional
In short: (§1)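 CEMVbl-100 (vinblastine-selected CEM) was grown in RPMI-1640 with 0.1 µg/mL vinblastine. LoVoDoxo was grown in HAM's F12 with 0.1 µg/mL doxorubicin; parental CEM and LoVo were grown without drug. Media had 10% FBS. 5x10^3 cells were seeded, preincubated 24 h at 37 °C, then exposed 72 h to compound (DMSO <1%). Read-out was MTT; GI50 came from dose-response curves of ≥3 experiments. RI = GI50 resistant / GI50 parental.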

LoVo [2] = assay: Cytotoxicity against human LoVo cells assessed as growth inhibition after 72 hrs by MTT assay; type: functional
In short: (§2)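 Cells were grown in medium with 10% heat-inactivated FBS plus penicillin/streptomycin: RPMI-1640 for Jurkat and CEM, DMEM for A-431, HAM's F12 for LoVo. The doxorubicin-resistant LoVo subclone was kept with 0.1 µg/mL doxorubicin. Cells were seeded at 5x10^3 per well and pre-incubated 24 h at 37 °C.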

[3] = Cytotoxicity against human LoVo/DX cells assessed as growth inhibition after 72 hrs by MTT assay; type: functional; in short: as §2
CCRF-CEM [4] = assay: Resistance index, ratio of GI50 for human vinblastin-resistant CEM cells to GI50 for human CEM cells; type: functional; in short: as §1
CCRF-CEM [5] = assay: Cytotoxicity against human CEM cells assessed as growth inhibition after 72 hrs by MTT assay; type: functional; in short: as §2
CCRF-CEM [6] = assay: Cytotoxicity against human vinblastin-resistant CEM cells assessed as growth inhibition after 72 hrs by MTT assay; type: functional; in short: as §1
[7] = target: T1, DNA topoisomerase 1 (Homo sapiens) (UniProt P11387); assay: Inhibition of human DNA topoisomerase 1-mediated DNA single strand cleavage at 5 to 100 uM after 30 mins by agarose gel electrophoresis relative to untreated control
T1 sequence (whole entry): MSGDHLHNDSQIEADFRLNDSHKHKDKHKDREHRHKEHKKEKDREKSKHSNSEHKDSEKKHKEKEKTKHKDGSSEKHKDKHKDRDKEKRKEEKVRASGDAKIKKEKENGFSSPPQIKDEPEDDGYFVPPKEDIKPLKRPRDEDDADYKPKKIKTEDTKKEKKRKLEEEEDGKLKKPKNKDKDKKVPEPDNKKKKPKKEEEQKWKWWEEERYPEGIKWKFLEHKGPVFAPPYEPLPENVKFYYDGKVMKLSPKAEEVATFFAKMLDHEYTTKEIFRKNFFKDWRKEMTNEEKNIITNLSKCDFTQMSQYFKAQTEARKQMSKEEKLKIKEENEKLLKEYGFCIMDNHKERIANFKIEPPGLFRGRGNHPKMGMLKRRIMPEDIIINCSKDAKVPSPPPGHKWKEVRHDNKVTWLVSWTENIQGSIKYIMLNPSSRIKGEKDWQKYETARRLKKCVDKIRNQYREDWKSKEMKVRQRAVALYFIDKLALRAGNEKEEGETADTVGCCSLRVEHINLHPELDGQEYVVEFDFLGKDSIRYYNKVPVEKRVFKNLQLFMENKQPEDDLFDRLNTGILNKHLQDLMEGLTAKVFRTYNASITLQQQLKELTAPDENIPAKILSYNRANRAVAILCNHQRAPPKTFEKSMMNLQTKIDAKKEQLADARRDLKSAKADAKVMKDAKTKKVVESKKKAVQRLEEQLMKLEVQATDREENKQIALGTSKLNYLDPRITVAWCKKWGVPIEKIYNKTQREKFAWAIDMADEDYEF
In short: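 Reactions were set up as for relaxation: human topoisomerase I, 0.250 µg pBR322, compound 5-100 µM, 37 °C for 30 min, stopped with SDS/proteinase K. Samples were run on 0.8% agarose containing 0.5 µg/mL ethidium bromide, then destained in water, so that cleaved/nicked DNA could be detected under UV.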

COc1cccc2c1C(=O)c1c(O)c3c(c(O)c1C2=O)C[C@@](O)(C(=O)CO)C[C@@H]3O[C@H]1C[C@H](N)[C@H](O)[C@H](C)O1 [DOXORUBICIN]
Ratio (LoVo [1]): 112.5 | GI50 (LoVo [2]): 120 nM | GI50 [3]: 13500 nM

CC[C@]1(O)C[C@@H]2CN(CCc3c([nH]c4ccccc34)[C@@](C(=O)OC)(c3cc4c(cc3OC)N(C)[C@H]3[C@@](O)(C(=O)OC)[C@H](OC(C)=O)[C@]5(CC)C=CCN6CC[C@]43[C@@H]65)C2)C1 [VINBLASTINE]
Ratio (CCRF-CEM [4]): 525 | GI50 (CCRF-CEM [5]): 4 nM | GI50 (CCRF-CEM [6]): 210 nM

CC[C@@]1(O)C(=O)OCc2c1cc1n(c2=O)Cc2cc3ccccc3nc2-1
Activity [7]: Active
